Assay results as given in ChEMBL document CHEMBL4706601, “The endocannabinoid system dual-target ligand N-cycloheptyl-1,2-dihydro-5-bromo-1-(4-fluorobenzyl)-6-methyl-2-oxo-pyridine-3-carboxamide improves disease severity in a mouse model of multiple sclerosis” (Eur J Med Chem, 2020).

How the values were obtained:
Cannabinoid receptor 1 [1] = target: T1, Cannabinoid receptor 1 (Homo sapiens, UniProt P21554); assay: Displacement of [3H]CP55940 from recombinant human CB1R expressed in CHO cell membranes incubated for 90 mins; parameters: species or system Membrane
T1 sequence (P21554 whole entry): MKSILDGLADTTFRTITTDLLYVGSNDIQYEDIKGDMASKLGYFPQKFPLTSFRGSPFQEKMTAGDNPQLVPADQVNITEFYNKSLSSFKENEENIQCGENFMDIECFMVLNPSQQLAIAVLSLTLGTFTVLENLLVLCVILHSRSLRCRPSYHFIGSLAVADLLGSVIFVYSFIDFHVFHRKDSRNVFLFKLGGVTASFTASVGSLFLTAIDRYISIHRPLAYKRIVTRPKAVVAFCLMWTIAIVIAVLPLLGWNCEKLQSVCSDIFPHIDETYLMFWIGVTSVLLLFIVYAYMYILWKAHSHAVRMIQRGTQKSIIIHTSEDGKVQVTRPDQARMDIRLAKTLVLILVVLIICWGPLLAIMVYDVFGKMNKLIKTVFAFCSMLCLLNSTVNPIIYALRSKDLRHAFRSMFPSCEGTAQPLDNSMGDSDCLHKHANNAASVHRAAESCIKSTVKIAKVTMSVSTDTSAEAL

Cannabinoid receptor 2 [2] = target: T2, Cannabinoid receptor 2 (Homo sapiens, UniProt P34972); assay: Displacement of [3H]CP55940 from recombinant human CB2R expressed in CHO cell membranes incubated for 90 mins; parameters: species or system Membrane
T2 sequence (P34972 whole entry): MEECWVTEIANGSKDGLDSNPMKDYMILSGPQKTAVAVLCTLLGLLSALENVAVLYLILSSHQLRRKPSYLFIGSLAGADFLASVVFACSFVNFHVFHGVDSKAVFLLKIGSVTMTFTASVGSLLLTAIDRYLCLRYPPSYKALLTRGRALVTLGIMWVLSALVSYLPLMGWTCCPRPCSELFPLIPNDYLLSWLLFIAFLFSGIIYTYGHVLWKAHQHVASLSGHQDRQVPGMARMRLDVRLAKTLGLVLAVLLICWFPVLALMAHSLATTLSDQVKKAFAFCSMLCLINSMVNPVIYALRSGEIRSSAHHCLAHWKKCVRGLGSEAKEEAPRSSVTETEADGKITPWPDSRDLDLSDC

[3] = target: T3, Fatty-acid amide hydrolase 1 (Homo sapiens, UniProt O00519); assay: Inhibition of FAAH in human U937 cells using [ethanolamine-1-3H]AEA as substrate preincubated for 15 mins followed by substrate addition and measured after 15 mins by liquid scintillation spectroscopy; format: cell-based, U-937
T3 sequence (O00519 whole entry): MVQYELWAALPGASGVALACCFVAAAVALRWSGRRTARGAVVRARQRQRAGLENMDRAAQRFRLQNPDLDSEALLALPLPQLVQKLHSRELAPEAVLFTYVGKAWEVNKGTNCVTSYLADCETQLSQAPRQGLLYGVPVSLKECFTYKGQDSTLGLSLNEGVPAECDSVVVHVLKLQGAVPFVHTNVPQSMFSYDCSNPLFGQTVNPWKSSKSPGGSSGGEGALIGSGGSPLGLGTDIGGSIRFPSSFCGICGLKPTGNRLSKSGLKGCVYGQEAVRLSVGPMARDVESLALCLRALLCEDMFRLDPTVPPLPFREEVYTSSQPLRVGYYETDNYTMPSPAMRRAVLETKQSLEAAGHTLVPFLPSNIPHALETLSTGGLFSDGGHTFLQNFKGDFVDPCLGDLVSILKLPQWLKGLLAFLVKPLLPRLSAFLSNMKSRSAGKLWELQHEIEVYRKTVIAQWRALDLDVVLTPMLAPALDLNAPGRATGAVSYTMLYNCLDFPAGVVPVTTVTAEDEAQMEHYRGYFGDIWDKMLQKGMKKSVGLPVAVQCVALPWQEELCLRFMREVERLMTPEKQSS
Method in brief: (§1)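 Intact U937 cells, 10^6 per condition, pre-incubated with compound 15 min at 37 °C with shaking (screen at 10 μM; full curves for hits). Substrate: 1 μM AEA with 1 nM [3H]AEA (FAAH) or 10 μM 2-OG with 5 nM [3H]2-OG (MAGL), 15 min at 37 °C. Stopped with CHCl3:MeOH 1:1, aqueous tritium counted; mean ± SD, ≥3 experiments in triplicate.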

Monoglyceride lipase = target: T4, Monoglyceride lipase (Homo sapiens, UniProt Q99685); assay: Inhibition of MAGL in human U937 cells using [glycerol-1,2,3-3H]2-OG as substrate preincubated for 15 mins followed by substrate addition and measured after 15 mins by liquid scintillation spectroscopy; format: cell-based, U-937; method in brief: as §1
T4 sequence (Q99685 whole entry): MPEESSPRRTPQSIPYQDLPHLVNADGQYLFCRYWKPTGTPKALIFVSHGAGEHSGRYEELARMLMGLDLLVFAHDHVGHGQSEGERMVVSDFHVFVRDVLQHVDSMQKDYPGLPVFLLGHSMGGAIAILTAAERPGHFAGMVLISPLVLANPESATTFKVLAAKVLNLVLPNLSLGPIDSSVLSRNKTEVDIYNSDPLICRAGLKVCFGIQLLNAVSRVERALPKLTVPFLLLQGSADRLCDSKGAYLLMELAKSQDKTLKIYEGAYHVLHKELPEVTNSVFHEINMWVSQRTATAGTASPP

[4] = target: T5, Monoacylglycerol lipase ABHD6 (Homo sapiens, UniProt Q9BV23); assay: Inhibition of human ABHD6 expressed in HEK293 cells using 2-OG as substrate preincubated for 30 mins followed by substrate addition and measured after 5 mins by liquid scintillation spectroscopy; format: cell-based
T5 sequence (Q9BV23 whole entry): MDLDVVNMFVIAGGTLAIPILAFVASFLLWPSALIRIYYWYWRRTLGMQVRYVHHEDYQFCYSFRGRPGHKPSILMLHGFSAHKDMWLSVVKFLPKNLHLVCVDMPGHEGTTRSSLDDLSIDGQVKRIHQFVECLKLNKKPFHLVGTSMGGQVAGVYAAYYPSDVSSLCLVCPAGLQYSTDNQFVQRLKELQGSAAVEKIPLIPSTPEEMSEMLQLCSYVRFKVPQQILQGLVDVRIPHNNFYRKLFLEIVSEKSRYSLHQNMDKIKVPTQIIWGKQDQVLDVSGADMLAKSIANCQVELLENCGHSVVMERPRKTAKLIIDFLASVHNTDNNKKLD
Method in brief: (§2)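 Homogenates (40 µg) from HEK293 stably expressing hABHD6 or hABHD12 pre-incubated with compound 30 min at 37 °C in […], 0.1% BSA, pH 7.6; then 10 μM 2-OG for 5 min at 37 °C. Aqueous phase tritium counted after CHCl3:MeOH stop; no-enzyme blanks and non-transfected HEK293 hydrolysis subtracted. Controls WWL70 10 μM, THL 20 μM.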

[5] = target: T6, Lysophosphatidylserine lipase ABHD12 (Homo sapiens, UniProt Q8N2K0); assay: Inhibition of human ABHD12 expressed in HEK293 cells using 2-OG as substrate preincubated for 30 mins followed by substrate addition and measured after 5 mins by liquid scintillation spectroscopy; format: cell-based; method in brief: as §2
T6 sequence (Q8N2K0 whole entry): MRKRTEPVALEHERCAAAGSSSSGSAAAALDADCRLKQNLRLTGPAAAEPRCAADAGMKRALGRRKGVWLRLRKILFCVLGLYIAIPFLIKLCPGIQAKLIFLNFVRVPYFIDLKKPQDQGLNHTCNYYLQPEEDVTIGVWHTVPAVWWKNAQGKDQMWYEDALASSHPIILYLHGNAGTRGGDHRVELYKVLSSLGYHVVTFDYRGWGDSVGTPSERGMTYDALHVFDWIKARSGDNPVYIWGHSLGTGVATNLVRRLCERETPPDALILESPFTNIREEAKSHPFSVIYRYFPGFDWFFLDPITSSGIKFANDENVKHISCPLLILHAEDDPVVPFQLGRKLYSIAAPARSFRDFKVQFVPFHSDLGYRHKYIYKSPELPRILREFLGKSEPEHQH

Cannabinoid receptor 1 [6] = target: T1, Cannabinoid receptor 1; assay: Partial agonist activity at human CB1R expressed in CHO cell membranes after 90 mins by [35S]GTPgammaS assay; format: functional, Membrane
Method in brief: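 Membranes from CHO cells stably expressing hCB1 (10 µg), in 50 mM Tris-HCl, 3 mM MgCl2, 0.2 mM EDTA, 100 mM NaCl, 0.5% fatty-acid-free BSA, pH 7.4, with 10 µM GDP and 0.1 nM [35S]GTPγS. Compounds added at several concentrations. Incubated 90 min at 30 °C, then rapid filtration and radioactivity counting. Non-specific binding measured with 10 µM GTPγS.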

Cannabinoid receptor 2 [7] = target: T2, Cannabinoid receptor 2; assay: Inverse agonist activity at human CB2R expressed in CHO cell membranes after 90 mins by [35S]GTPgammaS assay; format: functional, Membrane
Method in brief: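 In-house CHO membranes expressing hCB1 or hCB2 (10 µg) in 50 mM Tris-HCl, 3 mM MgCl2, 0.2 mM EDTA, 100 mM NaCl, 0.5% fatty-acid-free BSA, pH 7.4, with 10 μM GDP and 0.1 nM [35S]GTPγS. Incubated 90 min at 30 °C; antagonist pre-incubated 30 min. Nonspecific binding with 10 μM GTPγS; bound label by filtration and counting; ≥3 experiments in triplicate.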

Cc1c(-c2ccc(F)cc2)cc(C(=O)NC2CCCCCC2)c(=O)n1Cc1ccc(F)cc1
Ki (Cannabinoid receptor 1 [1]): 49.3 nM | Ki (Cannabinoid receptor 2 [2]): 28.9 nM | IC50 [3]: 530 nM | IC50 (Monoglyceride lipase): > 10000 nM | IC50 [4]: > 10000 nM | IC50 [5]: 600 nM | EC50 (Cannabinoid receptor 1 [6]): 120 nM | EC50 (Cannabinoid receptor 2 [7]): 6.45 nM
